How the values were obtained:
Assay type in all cases: functional
[1] = test system: Trichophyton mentagrophytes; test: Antifungal activity against Trichophyton mentagrophytes 445 after 48 hrs by microdilution broth method; conditions: Trichophyton mentagrophytes, 445, 48 h
Klebsiella pneumoniae [2] = test: Antibacterial activity against Klebsiella pneumoniae D 11750/08 after 48 hrs by microdilution broth method; conditions: D 11750/08, 48 h
Summary of the method: (§1)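 Mueller-Hinton broth microdilution (modified M07-A07), pH 7.4 (±0.2). Compounds dissolved in DMSO, tested at final 500 to 0.49 µmol/L. Inoculum in sterile water matched to 0.5 McFarland. Incubated in the dark, humid atmosphere, 35 °C, read at 24 and 48 h visually and at 540 nm. MIC taken as ≥95% growth reduction (IC95) versus control.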

Pseudomonas aeruginosa [3] = test: Antibacterial activity against Pseudomonas aeruginosa CCM 1961 after 24 hrs by microdilution broth method; conditions: CCM 1961, 24 h; summary of the method: as §1
Candida tropicalis [4] = test: Antifungal activity against Candida tropicalis 156 after 48 hrs by microdilution broth method; conditions: Candida tropicalis, 156, 48 h
Summary of the method: (§2)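 CLSI M27-A3 broth microdilution in RPMI 1640 with glutamine, buffered to pH 7.0 with MOPS; DMSO diluent. Yeast inoculum 5 × 10^3 ± 0.2 CFU/mL. Moulds grown on Sabouraud agar 3–10 days before spore harvest, final inoculum 0.5-5 × 10^4 CFU/mL, checked in a Bürker chamber. Incubated dark, humid, 35 °C, read at 24 and 48 h visually and at 540 nm. MIC taken as ≥80% (yeasts) or ≥50% (filamentous) growth reduction versus control.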

Lichtheimia corymbifera [5] = test: Antifungal activity against Absidia corymbifera 272 after 48 hrs by microdilution broth method; conditions: Lichtheimia corymbifera, 272, 48 h; summary of the method: as §2
[6] = test system: Staphylococcus epidermidis; test: Antibacterial activity against Staphylococcus epidermidis H 6966/08 after 24 hrs by microdilution broth method; conditions: H 6966/08, 24 h; summary of the method: as §1
Candida albicans [7] = test: Antifungal activity against Candida albicans ATCC 44859 after 48 hrs by microdilution broth method; conditions: ATCC 44859, 48 h; summary of the method: as §2
Escherichia coli [8] = test: Antibacterial activity against Escherichia coli CCM4517 after 48 hrs by microdilution broth method; conditions: CCM4517, 48 h; summary of the method: as §1
Aspergillus fumigatus [9] = test: Antifungal activity against Aspergillus fumigatus 231 after 24 hrs by microdilution broth method; conditions: Aspergillus fumigatus, 231, 24 h; summary of the method: as §2
Aspergillus fumigatus [10] = test: Antifungal activity against Aspergillus fumigatus 231 after 48 hrs by microdilution broth method; conditions: Aspergillus fumigatus, 231, 48 h; summary of the method: as §2
[11] = test system: Mycobacterium tuberculosis; test: Antimycobacterial activity against Mycobacterium tuberculosis H37Rv 331/88 after 14 days; conditions: H37Rv 331/88, 336 h
Candida tropicalis [12] = test: Antifungal activity against Candida tropicalis 156 after 24 hrs by microdilution broth method; conditions: Candida tropicalis, 156, 24 h; summary of the method: as §2
[13] = test system: Mycobacterium tuberculosis; test: Antimycobacterial activity against Mycobacterium tuberculosis H37Rv 331/88 after 21 days; conditions: H37Rv 331/88, 504 h
Nakaseomyces glabratus [14] = test: Antifungal activity against Candida glabrata 20/I after 48 hrs by microdilution broth method; summary of the method: as §2
Escherichia coli [15] = test: Antibacterial activity against Escherichia coli CCM4517 after 24 hrs by microdilution broth method; conditions: CCM4517, 24 h; summary of the method: as §1
Mycobacterium kansasii [16] = test: Antimycobacterial activity against Mycobacterium kansasii 235/80 after 7 days; conditions: 235/80, 168 h
Summary of the method: (§3)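 Šula's semisynthetic medium micromethod at 37 °C, read after 7, 14 and 21 days. The 1.0 McFarland suspension was diluted 10^-4. MIC determined. 6509/96 is a clinical isolate.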

Mycobacterium avium [17] = test: Antimycobacterial activity against Mycobacterium avium 330/80 after 21 days; conditions: 330/80, 504 h
Trichosporon asahii [18] = test: Antifungal activity against Trichosporon asahii 1188 after 24 hrs by microdilution broth method; conditions: Trichosporon asahii, 1188, 24 h; summary of the method: as §2
[19] = test system: Staphylococcus epidermidis; test: Antibacterial activity against Staphylococcus epidermidis H 6966/08 after 48 hrs by microdilution broth method; conditions: H 6966/08, 48 h; summary of the method: as §1
Mycobacterium kansasii [20] = test: Antimycobacterial activity against Mycobacterium kansasii 235/80 after 14 days; conditions: 235/80, 336 h; summary of the method: as §3
Staphylococcus aureus [21] = test: Antibacterial activity against Staphylococcus aureus CCM 4516/08 after 48 hrs by microdilution broth method; conditions: CCM 4516/08, 48 h
Klebsiella pneumoniae [22] = test: Antibacterial activity against ESBL-positive Klebsiella pneumoniae J 14368/08 after 24 hrs by microdilution broth method; conditions: J 14368/08, 24 h; summary of the method: as §1
Klebsiella pneumoniae [23] = test: Antibacterial activity against Klebsiella pneumoniae D 11750/08 after 24 hrs by microdilution broth method; conditions: D 11750/08, 24 h; summary of the method: as §1
Mycobacterium avium [24] = test: Antimycobacterial activity against Mycobacterium avium 330/80 after 14 days; conditions: 330/80, 336 h
Mycobacterium kansasii [25] = test: Antimycobacterial activity against Mycobacterium kansasii 6509/96 after 7 days; conditions: 6509/96, 168 h; summary of the method: as §3
Candida albicans [26] = test: Antifungal activity against Candida albicans ATCC 44859 after 24 hrs by microdilution broth method; conditions: ATCC 44859, 24 h; summary of the method: as §2
Staphylococcus aureus [27] = test: Antibacterial activity against methicillin-resistant Staphylococcus aureus H 5996/08 after 24 hrs by microdilution broth method; conditions: H 5996/08, 24 h
Mycobacterium kansasii [28] = test: Antimycobacterial activity against Mycobacterium kansasii 235/80 after 21 days; conditions: 235/80, 504 h; summary of the method: as §3
[29] = test system: Trichophyton mentagrophytes; test: Antifungal activity against Trichophyton mentagrophytes 445 after 24 hrs by microdilution broth method; conditions: Trichophyton mentagrophytes, 445, 24 h
Enterococcus sp. [30] = test: Antibacterial activity against Enterococcus sp. J 14365/08 after 24 hrs by microdilution broth method; conditions: J 14365/08, 24 h; summary of the method: as §1
Staphylococcus aureus [31] = test: Antibacterial activity against Staphylococcus aureus CCM 4516/08 after 24 hrs by microdilution broth method; conditions: CCM 4516/08, 24 h
Pichia kudriavzevii [32] = test: Antifungal activity against Candida krusei E28 after 24 hrs by microdilution broth method; conditions: E28, 24 h; summary of the method: as §2
Pichia kudriavzevii [33] = test: Antifungal activity against Candida krusei E28 after 48 hrs by microdilution broth method; conditions: E28, 48 h; summary of the method: as §2
Klebsiella pneumoniae [34] = test: Antibacterial activity against ESBL-positive Klebsiella pneumoniae J 14368/08 after 48 hrs by microdilution broth method; conditions: J 14368/08, 48 h; summary of the method: as §1
Staphylococcus aureus [35] = test: Antibacterial activity against methicillin-resistant Staphylococcus aureus H 5996/08 after 48 hrs by microdilution broth method; conditions: H 5996/08, 48 h
Mycobacterium kansasii [36] = test: Antimycobacterial activity against Mycobacterium kansasii 6509/96 after 14 days; conditions: 6509/96, 336 h; summary of the method: as §3
Nakaseomyces glabratus [37] = test: Antifungal activity against Candida glabrata 20/I after 24 hrs by microdilution broth method; summary of the method: as §2
Pseudomonas aeruginosa [38] = test: Antibacterial activity against Pseudomonas aeruginosa CCM 1961 after 48 hrs by microdilution broth method; conditions: CCM 1961, 48 h; summary of the method: as §1
Mycobacterium kansasii [39] = test: Antimycobacterial activity against Mycobacterium kansasii 6509/96 after 21 days; conditions: 6509/96, 504 h; summary of the method: as §3
Trichosporon asahii [40] = test: Antifungal activity against Trichosporon asahii 1188 after 48 hrs by microdilution broth method; conditions: Trichosporon asahii, 1188, 48 h; summary of the method: as §2
Lichtheimia corymbifera [41] = test: Antifungal activity against Absidia corymbifera 272 after 24 hrs by microdilution broth method; conditions: Lichtheimia corymbifera, 272, 24 h; summary of the method: as §2
Enterococcus sp. [42] = test: Antibacterial activity against Enterococcus sp. J 14365/08 after 48 hrs by microdilution broth method; conditions: J 14365/08, 48 h; summary of the method: as §1

Measured: MIC

O=C(Nc1ccc([N+](=O)[O-])c(C(F)(F)F)c1)c1ccc([N+](=O)[O-])cc1O
125 µM: Lichtheimia corymbifera [5] | Lichtheimia corymbifera [41]
7.81 µM: [6] | [19] | Staphylococcus aureus [21] | Staphylococcus aureus [31]
16 µM: [11] | [13] | Mycobacterium kansasii [16] | Mycobacterium kansasii [25]
32 µM: Mycobacterium kansasii [20] | Mycobacterium kansasii [28] | Mycobacterium kansasii [36] | Mycobacterium kansasii [39]
500 µM: [29] | Trichosporon asahii [40] | Enterococcus sp. [42]
> 500 µM: [1] | Klebsiella pneumoniae [2] | Pseudomonas aeruginosa [3] | Candida tropicalis [4] | Candida albicans [7] | Escherichia coli [8] | Candida tropicalis [12] | Nakaseomyces glabratus [14] | Escherichia coli [15] | Klebsiella pneumoniae [22] | Klebsiella pneumoniae [23] | Candida albicans [26] | Klebsiella pneumoniae [34] | Nakaseomyces glabratus [37] | Pseudomonas aeruginosa [38]
62.5 µM: Mycobacterium avium [17] | Mycobacterium avium [24]
250 µM: Aspergillus fumigatus [9] | Aspergillus fumigatus [10] | Trichosporon asahii [18] | Enterococcus sp. [30] | Pichia kudriavzevii [32] | Pichia kudriavzevii [33]
3.9 µM: Staphylococcus aureus [27] | Staphylococcus aureus [35]

O=C(Nc1cccc([N+](=O)[O-])c1)c1ccc([N+](=O)[O-])cc1O
32 µM: [11] | [13] | Mycobacterium kansasii [16] | Mycobacterium kansasii [20] | Mycobacterium kansasii [25] | Mycobacterium kansasii [36] | Mycobacterium kansasii [39]
125 µM: Mycobacterium avium [17] | Mycobacterium avium [24] | Staphylococcus aureus [27] | Staphylococcus aureus [35]
62.5 µM: [19] | Staphylococcus aureus [21] | Mycobacterium kansasii [28] | Staphylococcus aureus [31]
31.2 µM: [6]
> 250 µM: [1] | Klebsiella pneumoniae [2] | Pseudomonas aeruginosa [3] | Candida tropicalis [4] | Lichtheimia corymbifera [5] | Candida albicans [7] | Escherichia coli [8] | Aspergillus fumigatus [9] | Aspergillus fumigatus [10] | Candida tropicalis [12] | Nakaseomyces glabratus [14] | Escherichia coli [15] | Trichosporon asahii [18] | Klebsiella pneumoniae [22] | Klebsiella pneumoniae [23] | Candida albicans [26] | [29] | Enterococcus sp. [30] | Pichia kudriavzevii [32] | Pichia kudriavzevii [33] | Klebsiella pneumoniae [34] | Nakaseomyces glabratus [37] | Pseudomonas aeruginosa [38] | Trichosporon asahii [40] | Lichtheimia corymbifera [41] | Enterococcus sp. [42]

From ChEMBL document CHEMBL3627671, “Novel derivatives of nitro-substituted salicylic acids: Synthesis, antimicrobial activity and cytotoxicity” (Bioorg Med Chem, 2015)
